Source: ChEMBL document CHEMBL1155475, “Semisynthesis and pharmacological activities of thyroxine analogs: Development of new angiogenesis modulators” (2010)

How the values were obtained:
Format in all cases: functional
Mus musculus = assay: Stimulation of angiogenesis in Matrigel plug implanted C57BL/6 mouse assessed as increase of hemoglobin level after 14 days at 10 ug/plug by Matrigel assay
Summary of the method: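 Mouse subcutaneous Matrigel plug. Matrigel is kept cold and compound is added with or without agonist. Plugs are injected subcutaneously at three sites per animal, 100 µL total. On day 14 the plugs are collected, homogenized in ddH2O and centrifuged 4000 rpm for 10 min. Supernatant is mixed with Drabkin's reagent for 15–30 min, A540 is read, and hemoglobin (mg/mL) is taken from a standard curve. Three implants per mouse, n = 6 per group.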

Gallus gallus [1] = species: Gallus gallus; assay: Stimulation of angiogenesis of fertilized chicken egg membrane assessed as stimulation of blood vessel formation at 10 ug/CAM after 48 hrs by CAM assay
Summary of the method: (§1)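 Chick chorioallantoic membrane model. Filter disks are soaked in 3 mg/mL cortisone acetate in 95% ethanol, air-dried, then saturated with test agent, L-T4 or FGF, and placed on the CAM. Agents are tested at 10 µg/CAM. Tissue beneath the disk is harvested after 48 h and examined by stereomicroscope at 50× with digital image capture. Data are mean ± SEM, n = 8.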

Gallus gallus [2] = species: Gallus gallus; assay: Antiangiogenesis of fertilized chicken egg membrane assessed as inhibition of FGF-induced blood vessel formation at 10 ug/CAM after 48 hrs by CAM assay; summary of the method: as §1

| Compound | Activity (Mus musculus) [%] | Activity (Gallus gallus [1]) [%] | inhibition (Gallus gallus [2]) [%] |
| --- | --- | --- | --- |
| CCNC(Cc1cc(I)c(Oc2cc(I)c(O)c(I)c2)c(I)c1)C(=O)O (configuration not stated) | 45 | 86 |  |
| CC(C)(C)OC(=O)NC(Cc1cc(I)c(Oc2cc(I)c(OCC3CO3)c(I)c2)c(I)c1)C(=O)OCC1CO1 (configuration not stated) | 0 | 56 |  |
| CC(C)[Si](OC(=O)C(Cc1cc(I)c(Oc2cc(I)c(OCC3CO3)c(I)c2)c(I)c1)NC(=O)OC(C)(C)C)(C(C)C)C(C)C (configuration not stated) | 0 | 34 |  |
| CCNC(Cc1cc(I)c(Oc2cc(I)c(O)c(I)c2)c(I)c1)C(=O)OCC (configuration not stated) |  |  | 38 |
| CCCC(=O)NC(Cc1cc(I)c(Oc2cc(I)c(O)c(I)c2)c(I)c1)C(=O)O (configuration not stated) | 62 | 34 |  |
| CC(C)[Si](OC(=O)C(Cc1cc(I)c(Oc2cc(I)c(O)c(I)c2)c(I)c1)NC(=O)OC(C)(C)C)(C(C)C)C(C)C (configuration not stated) | 0 | 4 |  |
| CC(=O)NC(Cc1cc(I)c(Oc2cc(I)c(OC(C)=O)c(I)c2)c(I)c1)C(=O)O (configuration not stated) | 95 | 67 |  |
| N[C@@H](Cc1cc(I)c(Oc2cc(I)c(O)c(I)c2)c(I)c1)C(=O)O [LEVOTHYROXINE] | 100 | 88 |  |
| CNC(Cc1cc(I)c(Oc2cc(I)c(O)c(I)c2)c(I)c1)C(=O)O (configuration not stated) | 87 | 44 |  |
